{"source": "ChEMBL document CHEMBL1131532", "about": "“Synthesis and structure-activity relationships of carboxyflavones as structurally rigid CysLT1 (LTD4) receptor antagonists” (J Med Chem, 1998)", "data": [{"target": "T1, Cysteinyl leukotriene receptor 1 (Cavia porcellus, UniProt Q2NNR5)", "T1 sequence (Q2NNR5 whole entry)": "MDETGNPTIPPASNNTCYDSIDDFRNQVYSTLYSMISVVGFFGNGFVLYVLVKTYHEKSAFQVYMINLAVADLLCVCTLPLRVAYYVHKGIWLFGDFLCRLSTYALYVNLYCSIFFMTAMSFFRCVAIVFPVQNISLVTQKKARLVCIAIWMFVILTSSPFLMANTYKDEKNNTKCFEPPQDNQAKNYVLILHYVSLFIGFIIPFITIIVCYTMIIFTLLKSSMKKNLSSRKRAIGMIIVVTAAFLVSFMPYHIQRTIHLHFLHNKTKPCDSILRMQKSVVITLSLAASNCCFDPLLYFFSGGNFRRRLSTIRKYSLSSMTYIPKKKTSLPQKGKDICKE", "assay": "In vitro affinity for CysLT1 receptors on guinea pig lung membranes, measured by displacement of [3H]LTD4.", "assay_type": "tissue-based", "details": "not given", "in_short": "(§1)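 Guinea pig lung membrane fractions (about 170 µg/mL) with 0.2 nM [3H]LTD4 and test compound in 10 mM PIPES buffer, pH 7.5 (10 mM CaCl2, 10 mM MgCl2, 50 mM NaCl, 2 mM cysteine, 2 mM glycine), 30 min at 22 °C. Stopped with ice-cold Tris-HCl/NaCl, vacuum-filtered, filter radioactivity counted. Means ± SD of three determinations.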", "units": {"Kd": "µM"}, "values": [{"smiles": "O=C(O)c1cccc2c(=O)cc(-c3ccc(OCc4ccccc4)cc3)oc12", "Kd": 55}, {"smiles": "O=c1cc(-c2cccc(/C=C/c3ccc4ccccc4n3)c2)oc2c(-c3nn[nH]n3)cc(Cl)cc12", "Kd": 11}, {"smiles": "O=C(O)c1cccc2c(=O)cc(-c3cccc(/C=C/c4ccc5ccccc5n4)c3)oc12", "Kd": 0.017}, {"smiles": "O=C(O)c1ccc2c(=O)cc(-c3cccc(/C=C/c4ccc5ccccc5n4)c3)oc2c1", "Kd": 1.73}]}, {"organism": "Cavia porcellus", "assay": "Ex vivo inhibition of LTD4 induced contraction of guinea pig ileum.", "assay_type": "functional", "details": "not given", "in_short": "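Ileum segments (2 cm) from male guinea pigs, mounted open-lumen on a transducer. Compounds in DMSO, 10^-5 to 3.0 × 10^-9 M, preincubated 30 min, then contraction evoked by 10^-8 M LTD4. Indomethacin (10^-6 M) added to the bath 10 min before LTD4.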", "units": {"IC50": "nM"}, "values": [{"smiles": "O=C(O)c1cc(Br)cc2c(=O)cc(-c3cccc(OCc4ccc5ccccc5n4)c3)oc12", "IC50": 61}, {"smiles": "Cc1cc(C(=O)O)c2oc(-c3cccc(/C=C/c4ccc5ccccc5n4)c3)cc(=O)c2c1", "IC50": 28}, {"smiles": "O=C(O)c1cccc2c(=O)cc(-c3cccc(/C=C/c4ccc5ccccc5n4)c3)oc12", "IC50": 42}, {"smiles": "O=C(O)c1cc(Cl)cc2c(=O)cc(-c3cccc(/C=C/c4ccc5ccccc5n4)c3)oc12", "IC50": 15}, {"smiles": "O=C(O)c1cc(Br)cc2c(=O)cc(-c3cccc(/C=C/c4ccc5ccccc5n4)c3)oc12", "IC50": 100}]}, {"target": "T2, Cysteinyl leukotriene receptor 1 (Cavia porcellus) (UniProt Q2NNR5)", "T2 sequence (whole entry)": "T1 sequence (Q2NNR5 whole entry)", "assay": "In vitro inhibition of [3H]LTD4 binding to CysLT1 receptors on guinea pig lung membranes.", "assay_type": "tissue-based", "parameters": "concentration or dose not given beside the values", "details": "concentration not given here", "in_short": "as §1, with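 “determinations. Percent inhibition taken at 10^-5 M where no KD obtained.” for “determinations.”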", "units": {"inhibition": "%"}, "values": [{"smiles": "O=C(O)c1ccc2oc(-c3ccc(OCc4ccccc4)cc3)cc(=O)c2c1", "inhibition": 23}, {"smiles": "O=C(O)c1cccc2c(=O)cc(-c3cccc(OCc4ccccc4)c3)oc12", "inhibition": 50}, {"smiles": "CCOC(=O)c1cccc2c(=O)cc(-c3ccc(OCc4ccc5ccccc5n4)cc3)oc12", "inhibition": 32}, {"smiles": "O=C(O)c1cccc2c(=O)cc(-c3ccc(OCc4ccc5ccccc5c4)cc3)oc12", "inhibition": 32}, {"smiles": "CCOC(=O)c1cccc2c(=O)cc(-c3cccc(OCc4ccc5ccccc5n4)c3)oc12", "inhibition": 38}, {"smiles": "O=C(O)c1ccc2oc(-c3ccc(/C=C/c4ccc5ccccc5n4)cc3)cc(=O)c2c1", "inhibition": 28}, {"smiles": "N#Cc1cc(Cl)cc2c(=O)cc(-c3cccc(/C=C/c4ccc5ccccc5n4)c3)oc12", "inhibition": 0}]}]}
